Measurements as given in PMC3113683 (Biochemistry, 2009).
No end group written: not given here. *: point of attachment. Biotin = O=C1N[C@H]2[C@H](CS[C@H]2CCCCC(=O)*)N1

T1: LYP300 (Homo sapiens, UniProt Q9Y2R2)
T1 sequence (Q9Y2R2 1-300): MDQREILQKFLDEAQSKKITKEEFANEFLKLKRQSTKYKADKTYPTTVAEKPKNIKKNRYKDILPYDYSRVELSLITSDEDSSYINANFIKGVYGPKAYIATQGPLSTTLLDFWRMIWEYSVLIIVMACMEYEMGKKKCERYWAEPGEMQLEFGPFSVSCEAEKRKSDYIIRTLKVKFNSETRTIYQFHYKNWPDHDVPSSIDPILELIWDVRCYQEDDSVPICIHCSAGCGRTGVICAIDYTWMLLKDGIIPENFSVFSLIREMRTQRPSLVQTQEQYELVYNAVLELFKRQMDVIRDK

B1: LYP320: LYP truncation, amino acids 1−320 (protein)
chain: MDQREILQKFLDEAQSKKITKEEFANEFLKLKRQSTKYKADKTYPTTVAEKPKNIKKNRYKDILPYDYSRVELSLITSDEDSSYINANFIKGVYGPKAYIATQGPLSTTLLDFWRMIWEYSVLIIVMACMEYEMGKKKCERYWAEPGEMQLEFGPFSVSCEAEKRKSDYIIRTLKVKFNSETRTIYQFHYKNWPDHDVPSSIDPILELIWDVRCYQEDDSVPICIHCSAGCGRTGVICAIDYTWMLLKDGIIPENFSVFSLIREMRTQRPSLVQTQEQYELVYNAVLELFKRQMDVIRDKHSGTESQAKHCIPEKNHTLQ
modifications: left off: His6, end not stated, cleaved
B2: LYP423: LYP truncation, amino acids 1−423 (protein, UniProt Q9Y2R2 1-423, looked up, fragment)
chain: MDQREILQKFLDEAQSKKITKEEFANEFLKLKRQSTKYKADKTYPTTVAEKPKNIKKNRYKDILPYDYSRVELSLITSDEDSSYINANFIKGVYGPKAYIATQGPLSTTLLDFWRMIWEYSVLIIVMACMEYEMGKKKCERYWAEPGEMQLEFGPFSVSCEAEKRKSDYIIRTLKVKFNSETRTIYQFHYKNWPDHDVPSSIDPILELIWDVRCYQEDDSVPICIHCSAGCGRTGVICAIDYTWMLLKDGIIPENFSVFSLIREMRTQRPSLVQTQEQYELVYNAVLELFKRQMDVIRDKHSGTESQAKHCIPEKNHTLQADSYSPNLPKSTTKAAKMMNQQRTKMEIKESSSFDFRTSEISAKEELVLHPAKSSTSFDFLELNYSFDKNADTTMKWQTKAFPIVGEPLQKHQSLDLGSLLFE
B3: LYP300: truncation of LYP immediately C-terminal to the catalytic domain (amino acids 1−300) (protein)
chain: MDQREILQKFLDEAQSKKITKEEFANEFLKLKRQSTKYKADKTYPTTVAEKPKNIKKNRYKDILPYDYSRVELSLITSDEDSSYINANFIKGVYGPKAYIATQGPLSTTLLDFWRMIWEYSVLIIVMACMEYEMGKKKCERYWAEPGEMQLEFGPFSVSCEAEKRKSDYIIRTLKVKFNSETRTIYQFHYKNWPDHDVPSSIDPILELIWDVRCYQEDDSVPICIHCSAGCGRTGVICAIDYTWMLLKDGIIPENFSVFSLIREMRTQRPSLVQTQEQYELVYNAVLELFKRQMDVIRDK
modifications: left off: HA, N-terminal, kept
B4: LYP300/S227: inactive mutant of LYP300 (protein, UniProt Q9Y2R2 1-300, looked up, fragment C227S)
chain: MDQREILQKFLDEAQSKKITKEEFANEFLKLKRQSTKYKADKTYPTTVAEKPKNIKKNRYKDILPYDYSRVELSLITSDEDSSYINANFIKGVYGPKAYIATQGPLSTTLLDFWRMIWEYSVLIIVMACMEYEMGKKKCERYWAEPGEMQLEFGPFSVSCEAEKRKSDYIIRTLKVKFNSETRTIYQFHYKNWPDHDVPSSIDPILELIWDVRCYQEDDSVPICIHSSAGCGRTGVICAIDYTWMLLKDGIIPENFSVFSLIREMRTQRPSLVQTQEQYELVYNAVLELFKRQMDVIRDK
B5: LYP/S227: inactive mutant of LYP (protein, UniProt Q9Y2R2 1-807, looked up, variant C227S)
Tyrosine-protein phosphatase …: MDQREILQKFLDEAQSKKITKEEFANEFLKLKRQSTKYKADKTYPTTVAEKPKNIKKNRYKDILPYDYSRVELSLITSDEDSSYINANFIKGVYGPKAYIATQGPLSTTLLDFWRMIWEYSVLIIVMACMEYEMGKKKCERYWAEPGEMQLEFGPFSVSCEAEKRKSDYIIRTLKVKFNSETRTIYQFHYKNWPDHDVPSSIDPILELIWDVRCYQEDDSVPICIHSSAGCGRTGVICAIDYTWMLLKDGIIPENFSVFSLIREMRTQRPSLVQTQEQYELVYNAVLELFKRQMDVIRDKHSGTESQAKHCIPEKNHTLQADSYSPNLPKSTTKAAKMMNQQRTKMEIKESSSFDFRTSEISAKEELVLHPAKSSTSFDFLELNYSFDKNADTTMKWQTKAFPIVGEPLQKHQSLDLGSLLFEGCSNSKPVNAAGRYFNSKVPITRTKSTPFELIQQRETKEVDSKENFSYLESQPHDSCFVEMQAQKVMHVSSAELNYSLPYDSKHQIRNASNVKHHDSSALGVYSYIPLVENPYFSSWPPSGTSSKMSLDLPEKQDGTVFPSSLLPTSSTSLFSYYNSHDSLSLNSPTNISSLLNQESAVLATAPRIDDEIPPPLPVRTPESFIVVEEAGEFSPNVPKSLSSAVKVKIGTSLEWGGTSEPKKFDDSVILRPSKSVKLRSPKSELHQDRSSPPPPLPERTLESFFLADEDCMQAQSIETYSTSYPDTMENSTSSKQTLKTPGKSFTRSKSLKILRNMKKSICNSCPPNKPAESVQSNNSSSFLNFGFANRFSKPKGPRNPPPTWNI
B6: LYP: lymphoid tyrosine phosphatase LYP, encoded by the PTPN22 gene (protein, UniProt Q9Y2R2 1-807, looked up)
Tyrosine-protein phosphatase …: MDQREILQKFLDEAQSKKITKEEFANEFLKLKRQSTKYKADKTYPTTVAEKPKNIKKNRYKDILPYDYSRVELSLITSDEDSSYINANFIKGVYGPKAYIATQGPLSTTLLDFWRMIWEYSVLIIVMACMEYEMGKKKCERYWAEPGEMQLEFGPFSVSCEAEKRKSDYIIRTLKVKFNSETRTIYQFHYKNWPDHDVPSSIDPILELIWDVRCYQEDDSVPICIHCSAGCGRTGVICAIDYTWMLLKDGIIPENFSVFSLIREMRTQRPSLVQTQEQYELVYNAVLELFKRQMDVIRDKHSGTESQAKHCIPEKNHTLQADSYSPNLPKSTTKAAKMMNQQRTKMEIKESSSFDFRTSEISAKEELVLHPAKSSTSFDFLELNYSFDKNADTTMKWQTKAFPIVGEPLQKHQSLDLGSLLFEGCSNSKPVNAAGRYFNSKVPITRTKSTPFELIQQRETKEVDSKENFSYLESQPHDSCFVEMQAQKVMHVSSAELNYSLPYDSKHQIRNASNVKHHDSSALGVYSYIPLVENPYFSSWPPSGTSSKMSLDLPEKQDGTVFPSSLLPTSSTSLFSYYNSHDSLSLNSPTNISSLLNQESAVLATAPRIDDEIPPPLPVRTPESFIVVEEAGEFSPNVPKSLSSAVKVKIGTSLEWGGTSEPKKFDDSVILRPSKSVKLRSPKSELHQDRSSPPPPLPERTLESFFLADEDCMQAQSIETYSTSYPDTMENSTSSKQTLKTPGKSFTRSKSLKILRNMKKSICNSCPPNKPAESVQSNNSSSFLNFGFANRFSKPKGPRNPPPTWNI
modifications: HA tag

What was measured:
LYP300 = target: T1, LYP300; test: Phosphatase assay, trans effect of peptides on LYP300; format: biochemical; conditions: Figure 5A,C; 5 nM LYP300; DiFMUP; Bis-Tris pH 6.0
LYP [1] = test: Phosphatase kinetics of LYP300 and LYP320 from E. coli on pTyr peptide; format: biochemical, human; conditions: purified from bacterial lysates
[2] = Gel filtration chromatography; format: physicochemical; conditions: Superdex 75 10/300 GL; TNE and phosphatase buffers
LYP [3] = test: Phosphatase kinetics of LYP300 and LYP320 from E. coli on DiFMUP; format: biochemical, human; conditions: purified from bacterial lysates
Outline: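 LYP300 and LYP320 (aa 1−300, 1−320) expressed in BL21(DE3) from pET28a. Purified by Ni2+-NTA, His tag cleaved with thrombin, protease removed on benzamidine, dialysed into 50 mM Tris-HCl pH 8.0, 0.5 mM EDTA, 1 mM DTT. 5 nM enzyme was assayed in Bis-Tris pH 6.0/DTT over a DiFMUP concentration range. Fluorescence (ex 360, em 460 nm) was read continuously at initial rate. Triplicates were corrected against no-enzyme blanks and fitted to Michaelis–Menten.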

LYP [4] = format: biochemical, human; conditions: Figure 2C; Vmax, 1 nM enzyme, 0.4 mM DiFMUP, triplicate
Outline: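 FLAG-tagged full-length LYP and C-terminal truncations (aa 1−300, 1−423, 1−517, 1−600) were expressed in baculovirus-infected Sf9 cells. They were purified on M2-FLAG beads, eluted with FLAG peptide plus DTT into 50 mM Tris-HCl pH 8.0, 0.5 mM EDTA, 1 mM DTT (>80% pure). Activity was measured under Vmax conditions in 50−100 mM Bis-Tris pH 6.0, 1−5 mM DTT. DiFMUP hydrolysis was followed continuously by fluorescence (ex 360, em 460 nm), with background subtracted using no-enzyme triplicates.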

LYP [5] = format: biochemical, human; conditions: Figure 2D; Vmax, 1 nM enzyme, 0.16 mM peptide, triplicate
[6] = test system: T cell receptor (TCR) signaling; conditions: T cells; ref [4]-[8]; cited from earlier work

Row | Molecule | Phosphatase activity on DiFMUP (LYP [4]) | Phosphatase activity on pTyr peptide (LYP [5]) | further results
1 | HSGTESQAKHCIPEKNHTLQ [peptide of amino acids 301−320] |  |  | Inhibition of LYP300 phosphatase activity by peptide (LYP300): substantial inhibition of the phosphatase activity
2 | biotin-ATAPRIDDEIPPPLPVRTPESFIVVEEAGEFSPNVPKSLS (Biotin-ATAPRIDDEIPPPLPVRTPESFIVVEEAGEFSPNVPKSLS) [peptide of amino acids 604−643, reference compound] |  |  | Inhibition of LYP300 phosphatase activity by peptide (LYP300): did not lead to any significant inhibition of the phosphatase activity
3 | B1 |  |  | Activity relative to LYP300 on pTyr peptide (LYP [1]): consistently less active than LYP300; Oligomeric state by gel filtration [2]: elute as monomers; Activity relative to LYP300 on DiFMUP (LYP [3]): consistently less active than LYP300
4 | B2 | slightly increased activity | slightly increased activity | 
5 | B3 | greatly increased phosphatase activity | greatly increased phosphatase activity | Oligomeric state by gel filtration [2]: elute as monomers
6 | B4 | did not exhibit any activity | did not exhibit any activity | 
7 | B5 | did not exhibit any activity | did not exhibit any activity | 
8 | B6 |  |  | Inhibition of T cell receptor signaling [6]: potently inhibit T cell receptor (TCR) signaling
